Source: ChEMBL document CHEMBL4261527, “Benzylsulfanyl benzo-heterocycle amides and hydrazones as new agents against drug-susceptible and resistant Mycobacterium tuberculosis” (Medchemcomm, 2017)
Values after ≈ are worked out from the molar mass of the structure shown. Active and inactive are the calls of the source. The rule behind the calls is not given here.

Columns and labels:
[1] = system: Mycobacterium tuberculosis; experiment: Antimycobacterial activity against extensively drug-resistant Mycobacterium tuberculosis clinical isolate; type: functional
Outline: (§1)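 Clinical isolates coded 960 (drug-susceptible), 330 (MDR) and 431 (XDR); MIC reported in μM.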

[2] = system: Mycobacterium tuberculosis; experiment: Antimycobacterial activity against multidrug-resistant Mycobacterium tuberculosis clinical isolate; type: functional; outline: as §1
[3] = system: Mycobacterium tuberculosis; experiment: Antitubercular activity against Mycobacterium tuberculosis H37Ra harboring pTYOK infected in Balb/c mouse assessed as bacterial growth inhibition at 10 mg/kg qd measured at 2 days interval for 6 days by luminometric method; type: functional, organism-based
Outline: (§2)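 Mice infected with marker-free autoluminescent Mtb H37Ra and dosed once daily for 6 consecutive days; vehicle CMC-Na. Read-out is the luminescence ratio RLU on day n over RLU on day 0, plotted against days after the first treatment.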

[4] = system: Mycobacterium tuberculosis; experiment: Antimycobacterial activity against kanamycin-resistant Mycobacterium tuberculosis ATCC 35827 by resazurin dye based fluorimetric method; type: functional
[5] = system: Mycobacterium tuberculosis; experiment: Antimycobacterial activity against streptomycin-resistant Mycobacterium tuberculosis ATCC 35820 by resazurin dye based fluorimetric method; type: functional
[6] = system: Mycobacterium tuberculosis; experiment: Antimycobacterial activity against ethionamide-resistant Mycobacterium tuberculosis ATCC 35830 by resazurin dye based fluorimetric method; type: functional
[7] = system: Mycobacterium tuberculosis; experiment: Antimycobacterial activity against ethambutol-resistant Mycobacterium tuberculosis ATCC 35837 by resazurin dye based fluorimetric method; type: functional
[8] = system: Mycobacterium tuberculosis; experiment: Antimycobacterial activity against rifampicin-resistant Mycobacterium tuberculosis H37Rv by resazurin dye based fluorimetric method; type: functional
[9] = system: Mycobacterium tuberculosis; experiment: Potency index, ratio of isoniazid MIC to test compound MIC for extensively drug-resistant Mycobacterium tuberculosis clinical isolate; type: functional
[10] = system: Mycobacterium tuberculosis; experiment: Potency index, ratio of ftivazide MIC to test compound MIC for extensively drug-resistant Mycobacterium tuberculosis clinical isolate; type: functional
[11] = system: Mycobacterium tuberculosis; experiment: Antitubercular activity against Mycobacterium tuberculosis H37Ra harboring pTYOK infected in Balb/c mouse assessed as bacterial growth inhibition at 3.1 mg/kg qd measured at 2 days interval for 6 days by luminometric method; type: functional, organism-based; outline: as §2

Row | Structure (SMILES) | MIC [1] [µM] | MIC [2] [µM] | growth inhibition (GI) [3] | MIC [4] [µg/mL] | MIC [5] [µg/mL] | MIC [6] [µg/mL] | MIC [7] [µg/mL] | MIC [8] [µg/mL] | Ratio [9] | Ratio [10] | growth inhibition (GI) [11]
1 | CO[C@H]1/C=C/O[C@@]2(C)Oc3c(C)c(O)c4c(O)c(c(/C=N/N5CCN(C)CC5)c(O)c4c3C2=O)NC(=O)/C(C)=C\C=C\[C@H](C)[C@H](O)[C@@H](C)[C@@H](O)[C@@H](C)[C@H](OC(C)=O)[C@@H]1C [RIFAMPIN] | > 19 | > 19 | Active | – | – | – | – | – | – | – | –
2 | COc1cc(/C=N/NC(=O)c2ccncc2)ccc1O [FTIVAZIDE] | 32 (≈ 8.68 µg/mL) | 16 (≈ 4.34 µg/mL) | – | 0.156 (≈ 0.575 µM) | 0.312 (≈ 1.15 µM) | 1.25 (≈ 4.61 µM) | 0.312 (≈ 1.15 µM) | 0.312 (≈ 1.15 µM) | – | – | –
3 | O=C(N/N=C/c1ccc(CSc2nc3ccccc3o2)cc1)c1ccncc1 | 3.2 (≈ 1.24 µg/mL) | 6.4 (≈ 2.49 µg/mL) | – | 0.156 (≈ 0.402 µM) | 0.156 (≈ 0.402 µM) | 1.25 (≈ 3.22 µM) | 0.156 (≈ 0.402 µM) | 0.312 (≈ 0.803 µM) | 20 | 10 | Active
4 | O=C(N/N=C/c1ccc(CSc2nc3ccccc3[nH]2)cc1)c1ccncc1 | > 12.8 | 6.4 (≈ 2.48 µg/mL) | – | 0.156 (≈ 0.403 µM) | 0.156 (≈ 0.403 µM) | 1.25 (≈ 3.23 µM) | 0.156 (≈ 0.403 µM) | 0.312 (≈ 0.805 µM) | – | – | –
5 | O=C(NCc1ccc(CSc2nc3ccccc3o2)cc1)c1ccncc1 | 16 (≈ 6.01 µg/mL) | 2 (≈ 0.751 µg/mL) | – | – | – | – | – | – | – | – | –
6 | O=C(N/N=C/c1ccc(CSc2nc3ccccc3s2)cc1)c1ccncc1 | > 12.8 | 6.4 (≈ 2.59 µg/mL) | – | 0.312 (≈ 0.771 µM) | 0.312 (≈ 0.771 µM) | 1.25 (≈ 3.09 µM) | 0.312 (≈ 0.771 µM) | 0.625 (≈ 1.55 µM) | – | – | –
7 | NNC(=O)c1ccncc1 [ISONIAZID] | 64 (≈ 8.78 µg/mL) | 8 (≈ 1.1 µg/mL) | – | – | – | – | – | – | – | – | –
